Columns and labels:
[1] = molecular target: Cannabinoid receptor 1 (Rattus norvegicus) (UniProt P20272); assay: Antagonist activity at cannabinoid CB1 receptor in rat brain cortical membrane assessed as effect on GTPgammaS binding at 30 uM by liquid scintillation counting relative to CP-55940; type: functional, cell membranes; parameters: scale not given: the % may be the effect or the level left
[2] = molecular target: Cannabinoid receptor 1 (Homo sapiens) (UniProt P21554); assay: Inverse agonist activity at human recombinant cannabinoid CB1 receptor expressed in HEK293 cells assessed as decrease in GTPgammaS binding at 30 uM by liquid scintillation counting relative to CP-55940; type: functional, cell-based; parameters: scale not given: the % may be the effect or the level left
[3] = molecular target: Cannabinoid receptor 1 (Rattus norvegicus, UniProt P20272); assay: Displacement of [3H]CP-55940 from cannabinoid CB1 receptor in rat brain cortical membrane; type: cell membranes
[4] = molecular target: Cannabinoid receptor 1 (Rattus norvegicus) (UniProt P20272); assay: Displacement of [3H]CP-55940 from cannabinoid CB1 receptor in rat brain cortical membrane at 10 uM; type: cell membranes
In short: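 Competition vs 0.5 nM [3H]CP55,940 on rat brain cortical membranes (cortex homogenized in 0.32 M sucrose, differentially centrifuged), 50 µg protein/well, in 50 mM Tris-HCl pH 7.4, 3 mM MgCl2, 0.1% BSA; 2.5% DMSO final; rt, 2 h, started by protein; nonspecific with 10 µM unlabeled CP55,940; GF/C filtration, scintillation counting; ≥3 experiments in triplicate.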

[5] = molecular target: T1, Cannabinoid receptor 2 (Homo sapiens, UniProt P34972); assay: Displacement of [3H]CP-55940 from human recombinant cannabinoid CB2 receptor expressed in HEK293 cells; type: cell-based
[6] = molecular target: T1, Cannabinoid receptor 2; assay: Displacement of [3H]CP-55940 from human recombinant cannabinoid CB2 receptor expressed in HEK293 cells at 10 uM; type: cell-based
In short: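 Competition vs 0.5 nM [3H]CP55,940 using commercial HEK293 EBNA membranes expressing human CB2, 50 µg protein/well, in 50 mM Tris-HCl pH 7.4, 3 mM MgCl2, 0.1% BSA; 2.5% DMSO final; rt, 2 h, started by protein; nonspecific with 10 µM unlabeled CP55,940; GF/C filtration, scintillation counting; ≥3 experiments in duplicate.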

T1 sequence (P34972 whole entry): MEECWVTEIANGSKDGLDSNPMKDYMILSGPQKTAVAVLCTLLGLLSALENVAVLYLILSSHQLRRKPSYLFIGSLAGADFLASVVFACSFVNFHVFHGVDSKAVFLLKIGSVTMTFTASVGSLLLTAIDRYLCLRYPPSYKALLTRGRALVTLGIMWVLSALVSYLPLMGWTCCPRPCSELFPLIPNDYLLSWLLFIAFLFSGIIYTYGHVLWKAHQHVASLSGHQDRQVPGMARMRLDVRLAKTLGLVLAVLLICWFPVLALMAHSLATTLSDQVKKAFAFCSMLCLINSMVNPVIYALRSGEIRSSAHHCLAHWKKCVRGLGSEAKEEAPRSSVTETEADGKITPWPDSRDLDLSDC
Sequence of Cannabinoid receptor 1 (P20272 whole entry): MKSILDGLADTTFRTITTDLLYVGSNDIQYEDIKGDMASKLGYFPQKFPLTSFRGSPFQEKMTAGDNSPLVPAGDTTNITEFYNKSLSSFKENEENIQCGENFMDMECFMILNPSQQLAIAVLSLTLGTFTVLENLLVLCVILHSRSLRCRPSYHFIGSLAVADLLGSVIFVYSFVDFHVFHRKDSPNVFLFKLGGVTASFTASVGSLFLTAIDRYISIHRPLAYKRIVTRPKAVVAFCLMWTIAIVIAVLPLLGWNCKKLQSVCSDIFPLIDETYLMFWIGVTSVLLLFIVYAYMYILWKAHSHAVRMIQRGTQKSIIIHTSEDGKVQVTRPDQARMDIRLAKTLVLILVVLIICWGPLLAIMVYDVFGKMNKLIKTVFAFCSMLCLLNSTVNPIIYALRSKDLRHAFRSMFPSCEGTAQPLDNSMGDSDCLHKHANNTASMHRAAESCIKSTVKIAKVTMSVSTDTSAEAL
Sequence of Cannabinoid receptor 1 (Rattus norvegicus) (P20272 whole entry): as above
Sequence of Cannabinoid receptor 1 (Homo sapiens) (P21554 whole entry): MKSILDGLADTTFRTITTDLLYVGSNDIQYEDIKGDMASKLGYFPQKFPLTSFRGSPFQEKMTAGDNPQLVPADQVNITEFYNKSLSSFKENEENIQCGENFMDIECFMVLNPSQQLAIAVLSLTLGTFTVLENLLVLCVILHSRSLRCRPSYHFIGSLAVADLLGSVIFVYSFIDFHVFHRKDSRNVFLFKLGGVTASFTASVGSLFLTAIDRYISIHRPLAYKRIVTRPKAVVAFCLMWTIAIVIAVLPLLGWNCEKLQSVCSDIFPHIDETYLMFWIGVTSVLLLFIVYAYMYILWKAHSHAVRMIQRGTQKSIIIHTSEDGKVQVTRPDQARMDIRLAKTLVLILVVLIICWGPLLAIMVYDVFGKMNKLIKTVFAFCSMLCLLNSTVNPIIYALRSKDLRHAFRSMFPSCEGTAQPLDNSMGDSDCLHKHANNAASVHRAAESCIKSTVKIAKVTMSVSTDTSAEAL

Row | Activity [1] | Activity [2] | Structure (SMILES) | Ki [3] | Activity [4] | Ki [5] | Activity [6]
1 | 2% | -19% | Cc1c(C(=O)NN2CCOCC2)nn(-c2ccc(Cl)cc2Cl)c1-c1ccc(I)cc1 | – | – | – | –
2 | – | – | COc1ccc2oc(=O)c(C)cc2c1 | > 10 µM | 15% | ≥ 10 µM | 7%
3 | – | – | COc1cc(C)cc2oc(=O)c(Cc3ccc(C)cc3)cc12 | 9.14 µM | – | 4.76 µM | –
4 | – | – | COc1cc(C)cc2oc(=O)c(Cc3ccc(Cl)cc3)cc12 | 2.08 µM | – | 9.39 µM | –
5 | – | – | COc1ccc(Br)c2c1C=C(C(C)=O)C(C)O2 (centres undefined) | > 10 µM | 34% | > 10 µM | 7%
6 | – | – | COc1ccc2cc(Cc3ccccc3)c(=O)oc2c1 | > 10 µM | 31% | > 10 µM | 33%
7 | 13% | -10% | COc1ccc(Cc2cc3c(OC)cc(C)cc3oc2=O)cc1 | 6.14 µM | – | 5.81 µM | –
8 | – | – | Cc1cc2c(C(C)C)ccc(C)c2oc1=O | > 10 µM | 26% | > 10 µM | 0%
9 | – | – | COc1ccccc1Cc1cc2c(OC)cccc2oc1=O | 9.57 µM | – | 3.49 µM | –
10 | – | – | COc1ccc2cc(C)c(=O)oc2c1 | ≥ 10 µM | 1% | ≥ 10 µM | 2%
11 | – | – | COc1cc(C)cc2oc(=O)c(Cc3ccccc3C)cc12 | 1.17 µM | – | 2.16 µM | –
12 | – | – | COc1ccccc1Cc1cc2c(C(C)C)ccc(C)c2oc1=O | 6.18 µM | – | 5.67 µM | –
13 | – | – | COc1ccc(Br)c2oc(=O)c(Cc3ccccc3)cc12 | > 10 µM | 39% | > 10 µM | 29%
14 | – | – | COc1cccc2cc(Cc3ccccc3)c(=O)oc12 | ≥ 10 µM | 6% | ≥ 10 µM | 25%
15 | – | – | COc1cc(C)cc2oc(=O)c(Cc3ccccc3O)cc12 | 1.1 µM | – | 5.24 µM | –
16 | – | – | O=c1oc2ccc([N+](=O)[O-])cc2cc1Cc1ccccc1 | > 10 µM | 32% | > 10 µM | 15%
17 | – | – | COc1cc(Br)cc2cc(C)c(=O)oc12 | > 10 µM | 17% | > 10 µM | 9%
18 | – | – | COc1ccc2oc(=O)c(Cc3ccccc3)cc2c1 | ≥ 10 µM | 8% | > 10 µM | 37%

Row | Activity [1] | Activity [2] | Structure (SMILES) | Ki [3] | Activity [4] | Ki [5] | Activity [6]
19 | – | – | Cc1cc2cc(I)ccc2oc1=O | > 10 µM | 12% | > 10 µM | 10%
20 | – | – | COc1cccc2cc(C)c(=O)oc12 | ≥ 10 µM | 6% | > 10 µM | 4%
21 | – | – | O=C1C2=Cc3ccccc3OC2CC/C1=C\c1ccccc1O (centres undefined) | 4.9 µM | – | > 10 µM | 37%
22 | – | – | Cc1cc2c(ccc3ccccc32)oc1=O | > 10 µM | 10% | ≥ 10 µM | 2%
23 | – | – | O=c1oc2ccc(I)cc2cc1Cc1ccccc1 | > 10 µM | 31% | ≥ 10 µM | 44%
24 | – | – | COc1ccccc1Cc1cc2c(OC)ccc(C)c2oc1=O | 12.3 µM | – | 3.65 µM | –
25 | – | – | COc1ccccc1Cc1cc2c(ccc3ccccc32)oc1=O | > 10 µM | 41% | 2.06 µM | –
26 | – | – | COc1cc(C)cc2oc(=O)c(Cc3ccccc3Cl)cc12 | 0.978 µM | – | 1.54 µM | –
27 | – | – | O=c1oc2ccccc2cc1Cc1ccccc1 | > 10 µM | 18% | > 10 µM | 28%
28 | -2% | -16% | COc1ccccc1Cc1cc2c(OC)cc(C)cc2oc1=O | 0.738 µM | – | 1.03 µM | –
29 | – | – | COc1cccc2oc(=O)c(Cc3ccccc3)cc12 | 19.1 µM | – | > 10 µM | 28%
30 | – | – | Cc1cc2cc(Cl)cc(Br)c2oc1=O | ≥ 10 µM | 8% | ≥ 10 µM | 3%
31 | – | – | COc1ccc(Cc2cc3c(OC)cc(C)cc3oc2=O)c(OC)c1 | 6.23 µM | – | 2.78 µM | –
32 | – | – | CCOC(=O)/C(=C/C=C/c1ccccc1)C(=O)Oc1c(C2SCCS2)ccc2c1C=CC(C)(C)O2 | 1.37 µM | – | > 10 µM | 22%
33 | – | – | COc1cccc(Cc2cc3c(OC)cc(C)cc3oc2=O)c1 | 4.11 µM | – | 3.37 µM | –
34 | – | – | CC1(C)Oc2c(cccc2-c2ccccc2)C=C1C=O | ≥ 10 µM | 46% | > 10 µM | 3%
35 | 15% | -21% | O=c1oc2ccc3ccccc3c2cc1Cc1ccccc1 | 4.19 µM | – | ≥ 10 µM | 59%

Row | Structure (SMILES) | Activity [1] | Activity [2] | Ki [3] | Activity [4] | Ki [5] | Activity [6]
36 | COc1cc(C)cc2oc(=O)c(Cc3ccccc3)cc12 | 3% | -8% | 3.46 µM | – | ≥ 10 µM | 45%
37 | Cc1ccc(C(C)C)c2cc(Cc3ccccc3)c(=O)oc12 | 19% | -9% | 2.76 µM | – | 4.27 µM | –

Reference: ChEMBL document CHEMBL1153953, “Synthesis and pharmacological evaluation of coumarin derivatives as cannabinoid receptor antagonists and inverse agonists” (Bioorg Med Chem, 2009)
